The values below come from the RNAGym collection of RNA variant scans (doi:10.1126/science.aae0568).

This sample holds only a part of the variants without activity.

B1: tRNA (parent)
chain: GUUCCGUUGGCGUAAUGGUAACGCGUCUCCCUCCUAAGGAGAAGACUGCGGGUUCGAGUCCCGUACGGAACG

The variants in this data set derive from B1. In words: yeast fitness relative to wild type (ratio to wild type); higher = fitter; tRNA-Arg(CCU), competitive growth, 37 C, YPD. A digest of the protocol:
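Gene amplicons from the start population and from each of six end populations were read by 100-nucleotide paired-end sequencing. Those end populations came from pooled Saccharomyces cerevisiae strains carrying tRNA-Arg(CCU) gene variants at the native locus, competed in YPD at 37°C for 24 hours. Fitness relative to wild type was worked out from changes in genotype frequencies. Genotypes needed ≥ 100 starting reads, and estimates < 0.5 were set to 0.5.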
GUUCCGUUGGCGUAAUGCUAACGCGUCUCCCUCCUAAGGAGAAGACUGCGGGUUCGAGUCCGGUAAGGAACG [G18C C62G C66A]: the yeast fitness was at most 0.5. As to GUUCCGUUGGCGUAAUGCUAACGCGUCUCCCUCCUAAGGAGAAGACUGCGGGUUCGGGUCCCGUACGGAACG [G18C A57G], the yeast fitness came to 0.715.

On to GUUCCGUUGGCGUAAUGCUAAAGCGUCUCCCUCCUAAGGAGAAGACUGCGGGUUCGAGUCCCGUACGGAACG [G18C C22A], for which the yeast fitness was 0.582.

For the variant GUUCCGUUGGCGUAAUGCUAACGCGUCUUCCUCCUAAGGAGAAGACUGCGGGUUCGAGUCCCGUACGGACCG [G18C C29U A70C], the yeast fitness is at most 0.5.

Take GUUCCGUUGGCGUAAUGCUAACGCGUCUCCCUCCUAAAGAGAUGGCUGCGGGUUCGGGCCCCGUACGGAACG [G18C G38A A43U A45G A57G U59C]: the yeast fitness was at most 0.5.

As for GUUCCGUUGGCGUAAUGCUAACGCGUCUCCCUCCUAAGGAGAAGACUGCGGGUUCGAGUUCCGUACAGAACG [G18C C60U G67A], the yeast fitness was at most 0.5.

GUUCCGUUGGCGUAAUGCUAACGCGUUUCCCUCCUAAGGAGAAGACUGCGGGUUGGAGUCCCGUGCGCAACG [G18C C27U C55G A65G G68C]: the yeast fitness is at most 0.5. As for GUUCCGUUGGCGUAAUGCUAACCCGUCUCCCUCCUAAGAAGAAGACUGCGGGUUCGAGUCCCGUACGGAACG [G18C G23C G39A], the yeast fitness is at most 0.5. As for GUUCCGUUGGCGUAAUGCUAACGCGUCUCCCUGCUCAGGAGAAGAAUGCGGGUUCGAGUCCCGUACGGAACG [G18C C33G A36C C46A], the figure is at most 0.5; as for GUUCCGUUGGCGUAAUGCUAACGCGUCUCCCUCGUAAGCAGAAGACUGCGGGUUCGAGUCCCGUACGGAACG [G18C C34G G39C], at most 0.5. Consider GUUCCGUUGGCGUAAUGCUAACGCGUCUGCCUCCUAAGGAGAAGGCUGCGGGUUCGAGUCCCGUAUGGAACG [G18C C29G A45G C66U], for which the yeast fitness was found to be 0.613. As for GUUCCGUUGGCGUAAUGCUAACGCGUCUUUCUCCUAAGGAGAAGACUGCGGGUUCGAGUCCCGUACAGAACG [G18C C29U C30U G67A], the figure is at most 0.5; as for GUUCCGUUGGCGUAAUGCUAACGCGUCUCCCUCCUAAGGAGAAGCCUGCGGAUUCGAGUCCCGUCCGGAACG [G18C A45C G52A A65C], at most 0.5.

As for GUUCCGUUGGCGUAAUGCUAACGCGUCUGCCUCCUCAGGAGAACACUGCAGGUUCGAGUCCCGUAAGGAACG [G18C C29G A36C G44C G50A C66A], the yeast fitness is at most 0.5. On to GUUCCGUUGGCGUAAUGCUAACACCUCUCCCUCCUAGGGAGACGACUGCGGGUUCGAGUCCCGUACGGAACG [G18C G23A G25C A37G A43C], for which the yeast fitness is at most 0.5. For the variant GUUCCGUUGGCGUAAUGCUAACGCGUCUCCCUCCUAAGGAGAAGACUGUGGGUUCCAAUCCCGUACGGAACG [G18C C49U G56C G58A], the yeast fitness was at most 0.5. GUUCCGUUGGCGUAAUGCUAACGCGUCUCCCUCCUAAGGAGAAGACUGUGGGUUCGAGUCCUGUACGGAACG [G18C C49U C62U]: the yeast fitness was at most 0.5. For the variant GUUCCGUUGGCGUAAUGCUAACAUGUCUCCCUCCUAAGGAGAAGACUGCGGGUUCGAGUCUCGUACGGAACG [G18C G23A C24U C61U], the yeast fitness was at most 0.5. Take GUUCCGUUGGCGUAAUGCUAACGCGUCUUCCUCCUAAGGAGAGGACUGAGGGUUCGAGUCCCGUACGGAACG [G18C C29U A43G C49A]: the yeast fitness was at most 0.5. Turning to GUUCCGUUGGCGUAAUGCUAACACGUCUCCCUCCUAAGGAGAAGACUGCGGGUUCGAGUCACGUACGGAACG [G18C G23A C61A], the yeast fitness was at most 0.5.

On to GUUCCGUUGGCGUAAUGCUAACACGUCUCCCUCCUAAGGAGAAGACUGCGGGUUCGAGUCUCGUACGGAACG [G18C G23A C61U], for which the yeast fitness is at most 0.5. GUUCCGUUGGCGUAAUGCUAACGGGUCUCCCUCCUCACGAGAAGACUGCGGGUUCGACUCCCGUACGGAACG [G18C C24G A36C G38C G58C]: the yeast fitness is at most 0.5. In the case of GUUCCGUUGGCGUAAUGCUAACGGGUCUCCCUCCUAAGGAGAAGAGUGCGGGUUCGAGUCCCGUACGGAACG [G18C C24G C46G], the yeast fitness was at most 0.5. Next, GUUCCGUUGGCGUAAUGCUAACGGGUCUCCCUCCUAAGGAGAAGAAUGCGGGUUCGAGUCCCGUACGGAACG [G18C C24G C46A]: at most 0.5; GUUCCGUUGGCGUAAUGCUAACGCGUCUCCCUCCUAUGGUGAAGACUGCGGGUUCGAGUCCCGCACAGAACG [G18C A37U A40U U64C G67A]: at most 0.5; GUUCCGUUGGCGUAAUGCUAAUGCGUCUCCCUCCUAAGGAGAAGACUGCGGGUUCCAGUCCCGUACGGAACG [G18C C22U G56C]: 0.542. As for GUUCCGUUGGCGUAAUGCUAACGCGUCUCCCUCCUAAGGCGAAGACUGGGGGUUCGAGUCCCGUACGGAACG [G18C A40C C49G], the figure is at most 0.5; as for GUUCCGUUGGCGUAAUGCUAAAGCGUCUUCCUCCUAAGGAGAAGCCUGCGGGUUCGAGUCCCGUACGGAACG [G18C C22A C29U A45C], at most 0.5; as for GUUCCGUUGGCGUAAUGCUAAGGCGUCUCCUUCCUAAGGAGAAGACUGCGGGUUCGAGACCCAUACGGAACG [G18C C22G C31U U59A G63A], at most 0.5.

As to GUUCCGUUGGCGUAAUGCUAACGCGUCUCCGUCCUAAGGAGGAGACUGCGGGUUCGAGUCCCGUACAGAACG [G18C C31G A42G G67A], the yeast fitness was at most 0.5. As to GUUCCGUUGGCGUAAUGCUAACGCGUCUCCCUCCUAAGGAGAAGACUGCGGGUUCGAGUCCCGUACGGUACG [G18C A69U], the yeast fitness amounted to 0.695.

As for GUUCCGUUGGCGUAAUGCUAACGGGUCUCCCUCCUCACGAGAAGACUGCGGGUCCGACUCCCGUACGGAACG [G18C C24G A36C G38C U54C G58C], the yeast fitness is at most 0.5. Next, GUUCCGUUGGCGUAAUGCUAACGCGUCUCCCUCCUAAGGAGAAGCCUGCGGGUUCGAGUCCCGUCCGGAACG [G18C A45C A65C]: 0.598.

As for GUUCCGUUGGCGUAAUGCUAACGUGUCUGGCUCCUAAGGAGAAGACUGCGGGUUCGAGUCCCGUACGGAACG [G18C C24U C29G C30G], the yeast fitness was determined as 0.593. Consider GUUCCGUUGGCGUAAUGCUAACGCGUCUGCCUCCUCAGGAGAACACUGCAGGUUCGAGUCCCGUACGGAACG [G18C C29G A36C G44C G50A], for which the yeast fitness was 0.526.

Regarding GUUCCGUUGGCGUAAUGCUAAAGCGUCUCCCCCCUAAGGAGAAGCUUGCGGGUUCGAGUCCCGUCCGGAACG [G18C C22A U32C A45C C46U A65C], the yeast fitness is at most 0.5.

Regarding GUUCCGUUGGCGUAAUGCUAACGCGUCUCCCUCCUAAGGAGAAGACUGGGGGUUCGAGUCGCGUACGGAACG [G18C C49G C61G], the yeast fitness was at most 0.5.
